The source of these data is ChEMBL document CHEMBL1165965, “Synthesis and structure-activity relationships of 1,2,3,4-tetrahydropyrido[2,3-b]pyrazines as potent and selective inhibitors of the anaplastic lymphoma kinase” (Bioorg Med Chem, 2010).

The target of assay [1] is Tyrosine-protein kinase Fes/Fps (Homo sapiens) (UniProt P07332). The assay can be described thus: Inhibition of FES at 1 uM. The method in brief: (§1)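 Single-concentration screen using Ambit Bioscience KINOMEscan technology across a panel of 250–400 kinases. Per-kinase inhibition from this screen was summarized as S(90), the fraction of kinases inhibited by more than 90%.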

The target in assay [2] is Calcium/calmodulin-dependent protein kinase type 1 (Homo sapiens) (UniProt Q14012). Kind of assay: Inhibition of CAMK1 at 1 uM. The method in brief: (§2)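 Ambit KINOMEscan screen at a single concentration across a 250–400 kinase panel, recorded as percent inhibition. Selectivity was expressed as S(90), the fraction of kinases inhibited >90%.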
Assay [3] concerns the target T1, Aurora kinase A (Homo sapiens) (UniProt O14965).
T1 sequence (whole entry): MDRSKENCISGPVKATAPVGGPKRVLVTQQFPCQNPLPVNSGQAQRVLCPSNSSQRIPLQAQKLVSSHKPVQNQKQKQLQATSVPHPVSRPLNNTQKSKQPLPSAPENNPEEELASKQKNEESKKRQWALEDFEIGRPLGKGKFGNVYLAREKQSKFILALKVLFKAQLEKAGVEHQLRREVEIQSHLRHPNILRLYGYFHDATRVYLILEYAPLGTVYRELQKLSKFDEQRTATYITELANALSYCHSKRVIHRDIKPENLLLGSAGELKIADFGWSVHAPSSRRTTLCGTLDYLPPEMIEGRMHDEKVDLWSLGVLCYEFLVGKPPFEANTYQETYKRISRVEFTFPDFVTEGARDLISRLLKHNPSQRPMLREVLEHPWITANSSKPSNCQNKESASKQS
Kind of assay: Inhibition of AURKA at 1 uM. In short, it runs like this: as §2

In assay [4] the target is Epithelial discoidin domain-containing receptor 1 (Homo sapiens) (UniProt Q08345). Kind of assay: Inhibition of DDR1 at 1 uM. In short, it runs like this: as §1
In assay [5] the target is Epidermal growth factor receptor (Homo sapiens) (UniProt P04626+P00533+Q15303+P21860). Kind of assay: Inhibition of EGFR E746-A750del mutant at 1 uM. In kind it is protein assay. In short, it runs like this:
as §1

For assay [6], the target named is T2, Cyclin-dependent kinase-like 2 (Homo sapiens) (UniProt Q92772).
T2 sequence (whole entry): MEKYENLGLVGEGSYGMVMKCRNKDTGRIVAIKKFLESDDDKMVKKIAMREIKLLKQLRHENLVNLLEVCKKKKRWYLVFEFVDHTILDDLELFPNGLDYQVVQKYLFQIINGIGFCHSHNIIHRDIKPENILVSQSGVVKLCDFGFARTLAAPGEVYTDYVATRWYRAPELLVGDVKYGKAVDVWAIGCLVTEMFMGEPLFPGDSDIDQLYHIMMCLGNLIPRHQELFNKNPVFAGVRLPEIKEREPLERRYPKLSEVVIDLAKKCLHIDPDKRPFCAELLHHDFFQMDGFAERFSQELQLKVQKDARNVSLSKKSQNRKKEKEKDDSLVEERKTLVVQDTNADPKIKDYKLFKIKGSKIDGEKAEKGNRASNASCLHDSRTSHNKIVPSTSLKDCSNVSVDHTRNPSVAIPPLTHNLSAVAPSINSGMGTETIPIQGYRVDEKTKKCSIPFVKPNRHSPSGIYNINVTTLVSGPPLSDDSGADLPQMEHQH
Kind of assay: Inhibition of CDKL2 at 1 uM.

Assay [7] has as its target T3, Serine/threonine-protein kinase 3 (Homo sapiens) (UniProt Q13188).
T3 sequence (whole entry): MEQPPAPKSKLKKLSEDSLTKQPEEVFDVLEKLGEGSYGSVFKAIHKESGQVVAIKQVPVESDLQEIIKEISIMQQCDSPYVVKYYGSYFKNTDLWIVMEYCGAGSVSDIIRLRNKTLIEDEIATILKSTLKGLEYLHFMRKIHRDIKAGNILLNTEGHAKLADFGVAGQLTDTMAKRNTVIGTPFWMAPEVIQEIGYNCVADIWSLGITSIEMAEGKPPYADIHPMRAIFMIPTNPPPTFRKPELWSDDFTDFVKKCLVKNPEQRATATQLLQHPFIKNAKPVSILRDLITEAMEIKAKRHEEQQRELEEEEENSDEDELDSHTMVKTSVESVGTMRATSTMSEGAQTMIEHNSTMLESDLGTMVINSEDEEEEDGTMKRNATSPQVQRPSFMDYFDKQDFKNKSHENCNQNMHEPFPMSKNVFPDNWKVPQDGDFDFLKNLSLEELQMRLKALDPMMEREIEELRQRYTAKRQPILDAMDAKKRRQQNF
Kind of assay: Inhibition of MST2 at 1 uM.

Assay [8] concerns the target T4, Dual specificity mitogen-activated protein kinase kinase 4 (Homo sapiens) (UniProt P45985).
T4 sequence (whole entry): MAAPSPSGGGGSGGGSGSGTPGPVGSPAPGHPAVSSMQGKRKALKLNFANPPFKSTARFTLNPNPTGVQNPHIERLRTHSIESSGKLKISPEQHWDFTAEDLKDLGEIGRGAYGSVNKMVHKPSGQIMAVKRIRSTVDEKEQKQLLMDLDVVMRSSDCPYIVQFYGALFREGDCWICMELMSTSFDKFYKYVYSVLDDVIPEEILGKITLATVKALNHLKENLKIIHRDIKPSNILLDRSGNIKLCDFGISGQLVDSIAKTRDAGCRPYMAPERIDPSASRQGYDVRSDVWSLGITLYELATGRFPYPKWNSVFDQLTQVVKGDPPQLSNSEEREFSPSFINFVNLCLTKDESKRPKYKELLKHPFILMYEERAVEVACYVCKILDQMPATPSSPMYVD
Kind of assay: Inhibition of MEK4 at 1 uM.

Assay [9] deals with MAP kinase-interacting serine/threonine-protein kinase 1 (Homo sapiens) (UniProt Q9BUB5). The assay can be described thus: Inhibition of MKNK1 at 1 uM.
Assay [10] has as its target Mitogen-activated protein kinase kinase kinase 20 (Homo sapiens) (UniProt Q9NYL2). Kind of assay: Inhibition of ZAK at 1 uM.
Assay [11] addresses Mitogen-activated protein kinase 4 (Homo sapiens) (UniProt P31152). Kind of assay: Inhibition of ERK4 at 1 uM.
The target in assay [12] is Myosin-IIIa (Homo sapiens) (UniProt Q8NEV4). Kind of assay: Inhibition of MYO3A at 1 uM.

Where only a bound is given, the exact number is not on record here.

Sequence of Myosin-IIIa (Homo sapiens) (Q8NEV4 whole entry): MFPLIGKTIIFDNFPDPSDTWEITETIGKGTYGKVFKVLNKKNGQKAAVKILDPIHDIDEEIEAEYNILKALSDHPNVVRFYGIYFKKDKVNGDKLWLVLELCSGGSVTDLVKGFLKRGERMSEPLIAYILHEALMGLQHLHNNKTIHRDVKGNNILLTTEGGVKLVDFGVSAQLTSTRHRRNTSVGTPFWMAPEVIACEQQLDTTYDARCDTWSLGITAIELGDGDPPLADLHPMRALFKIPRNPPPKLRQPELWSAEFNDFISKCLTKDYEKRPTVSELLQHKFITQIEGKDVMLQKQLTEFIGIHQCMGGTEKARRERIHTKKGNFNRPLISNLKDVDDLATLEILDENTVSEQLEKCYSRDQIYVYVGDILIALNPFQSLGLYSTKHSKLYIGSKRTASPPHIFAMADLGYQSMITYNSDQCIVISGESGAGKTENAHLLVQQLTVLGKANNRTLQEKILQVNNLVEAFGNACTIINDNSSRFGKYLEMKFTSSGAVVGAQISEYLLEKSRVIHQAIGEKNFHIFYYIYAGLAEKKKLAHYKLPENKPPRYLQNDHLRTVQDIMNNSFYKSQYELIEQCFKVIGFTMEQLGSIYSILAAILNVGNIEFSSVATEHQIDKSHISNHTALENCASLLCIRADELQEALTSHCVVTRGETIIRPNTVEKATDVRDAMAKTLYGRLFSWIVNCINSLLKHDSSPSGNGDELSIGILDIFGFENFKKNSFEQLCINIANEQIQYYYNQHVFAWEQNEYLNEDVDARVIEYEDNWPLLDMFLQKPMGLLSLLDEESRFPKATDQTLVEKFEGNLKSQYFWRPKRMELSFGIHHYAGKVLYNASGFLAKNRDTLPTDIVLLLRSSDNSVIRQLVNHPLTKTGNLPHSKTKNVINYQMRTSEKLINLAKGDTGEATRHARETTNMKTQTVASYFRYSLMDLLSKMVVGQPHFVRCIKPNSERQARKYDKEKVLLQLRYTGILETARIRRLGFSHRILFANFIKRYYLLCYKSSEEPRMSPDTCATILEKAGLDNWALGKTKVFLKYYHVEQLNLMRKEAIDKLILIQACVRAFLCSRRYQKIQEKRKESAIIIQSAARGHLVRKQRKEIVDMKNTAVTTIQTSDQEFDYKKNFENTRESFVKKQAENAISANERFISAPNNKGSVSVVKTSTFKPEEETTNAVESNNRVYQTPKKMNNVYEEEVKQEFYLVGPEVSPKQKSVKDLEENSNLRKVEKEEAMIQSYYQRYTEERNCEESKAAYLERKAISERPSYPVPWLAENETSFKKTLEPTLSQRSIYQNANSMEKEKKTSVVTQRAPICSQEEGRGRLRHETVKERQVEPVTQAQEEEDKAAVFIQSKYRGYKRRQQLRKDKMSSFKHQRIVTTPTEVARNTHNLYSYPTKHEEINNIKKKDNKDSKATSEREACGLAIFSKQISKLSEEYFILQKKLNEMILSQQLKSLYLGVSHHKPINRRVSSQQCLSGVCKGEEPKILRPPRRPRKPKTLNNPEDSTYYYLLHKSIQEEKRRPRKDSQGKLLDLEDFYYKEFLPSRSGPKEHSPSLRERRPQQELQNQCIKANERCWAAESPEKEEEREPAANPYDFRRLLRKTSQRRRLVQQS
Sequence of Mitogen-activated protein kinase kinase kinase 20 (Homo sapiens) (Q9NYL2 2-800 limits assumed): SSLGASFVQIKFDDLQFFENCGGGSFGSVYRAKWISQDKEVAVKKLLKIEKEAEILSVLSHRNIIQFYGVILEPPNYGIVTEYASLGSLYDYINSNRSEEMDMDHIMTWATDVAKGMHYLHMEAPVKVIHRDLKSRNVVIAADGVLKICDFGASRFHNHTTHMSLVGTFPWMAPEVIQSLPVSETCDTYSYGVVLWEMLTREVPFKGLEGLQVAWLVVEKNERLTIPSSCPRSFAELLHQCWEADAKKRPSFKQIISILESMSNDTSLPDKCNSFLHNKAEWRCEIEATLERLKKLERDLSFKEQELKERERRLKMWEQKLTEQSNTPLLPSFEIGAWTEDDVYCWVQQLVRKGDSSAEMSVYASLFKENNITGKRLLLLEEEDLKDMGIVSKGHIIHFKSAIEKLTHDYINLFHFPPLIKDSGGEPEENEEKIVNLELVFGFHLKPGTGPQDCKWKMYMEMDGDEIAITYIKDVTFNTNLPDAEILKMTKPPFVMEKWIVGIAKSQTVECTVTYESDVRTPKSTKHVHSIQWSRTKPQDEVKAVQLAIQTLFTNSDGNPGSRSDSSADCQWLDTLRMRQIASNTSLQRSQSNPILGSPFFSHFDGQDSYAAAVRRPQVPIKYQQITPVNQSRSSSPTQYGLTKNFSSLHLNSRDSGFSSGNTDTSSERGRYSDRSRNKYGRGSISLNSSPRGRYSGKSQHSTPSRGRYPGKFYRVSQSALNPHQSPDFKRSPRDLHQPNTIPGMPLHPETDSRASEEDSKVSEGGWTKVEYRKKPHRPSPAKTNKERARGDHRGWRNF
Sequence of Epithelial discoidin domain-containing receptor 1 (Homo sapiens) (Q08345 whole entry, the tested form may be a part): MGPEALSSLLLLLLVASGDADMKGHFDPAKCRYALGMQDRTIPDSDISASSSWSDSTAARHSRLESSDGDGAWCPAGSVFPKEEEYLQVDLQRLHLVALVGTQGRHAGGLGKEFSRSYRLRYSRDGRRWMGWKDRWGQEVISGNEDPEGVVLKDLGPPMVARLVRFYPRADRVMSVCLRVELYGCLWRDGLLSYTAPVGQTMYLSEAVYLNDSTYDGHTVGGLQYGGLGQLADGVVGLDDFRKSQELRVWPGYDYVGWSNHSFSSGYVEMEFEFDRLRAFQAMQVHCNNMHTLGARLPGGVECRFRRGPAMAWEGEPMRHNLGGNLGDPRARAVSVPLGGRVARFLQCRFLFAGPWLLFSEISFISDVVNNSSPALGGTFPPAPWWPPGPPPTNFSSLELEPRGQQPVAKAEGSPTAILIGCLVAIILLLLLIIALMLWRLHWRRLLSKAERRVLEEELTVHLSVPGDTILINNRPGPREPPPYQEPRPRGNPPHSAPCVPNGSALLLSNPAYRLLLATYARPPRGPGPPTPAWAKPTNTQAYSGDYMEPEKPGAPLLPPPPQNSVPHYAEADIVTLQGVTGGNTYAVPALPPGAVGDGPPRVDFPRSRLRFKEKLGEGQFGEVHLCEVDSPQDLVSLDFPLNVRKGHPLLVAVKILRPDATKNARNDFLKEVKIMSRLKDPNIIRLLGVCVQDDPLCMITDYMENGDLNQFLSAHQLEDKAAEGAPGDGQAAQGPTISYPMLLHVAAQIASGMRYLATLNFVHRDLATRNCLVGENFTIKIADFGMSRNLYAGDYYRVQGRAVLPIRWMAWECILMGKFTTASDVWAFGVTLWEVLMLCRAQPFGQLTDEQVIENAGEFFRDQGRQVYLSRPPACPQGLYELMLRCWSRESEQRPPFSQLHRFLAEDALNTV
Sequence of Tyrosine-protein kinase Fes/Fps (Homo sapiens) (P07332 whole entry): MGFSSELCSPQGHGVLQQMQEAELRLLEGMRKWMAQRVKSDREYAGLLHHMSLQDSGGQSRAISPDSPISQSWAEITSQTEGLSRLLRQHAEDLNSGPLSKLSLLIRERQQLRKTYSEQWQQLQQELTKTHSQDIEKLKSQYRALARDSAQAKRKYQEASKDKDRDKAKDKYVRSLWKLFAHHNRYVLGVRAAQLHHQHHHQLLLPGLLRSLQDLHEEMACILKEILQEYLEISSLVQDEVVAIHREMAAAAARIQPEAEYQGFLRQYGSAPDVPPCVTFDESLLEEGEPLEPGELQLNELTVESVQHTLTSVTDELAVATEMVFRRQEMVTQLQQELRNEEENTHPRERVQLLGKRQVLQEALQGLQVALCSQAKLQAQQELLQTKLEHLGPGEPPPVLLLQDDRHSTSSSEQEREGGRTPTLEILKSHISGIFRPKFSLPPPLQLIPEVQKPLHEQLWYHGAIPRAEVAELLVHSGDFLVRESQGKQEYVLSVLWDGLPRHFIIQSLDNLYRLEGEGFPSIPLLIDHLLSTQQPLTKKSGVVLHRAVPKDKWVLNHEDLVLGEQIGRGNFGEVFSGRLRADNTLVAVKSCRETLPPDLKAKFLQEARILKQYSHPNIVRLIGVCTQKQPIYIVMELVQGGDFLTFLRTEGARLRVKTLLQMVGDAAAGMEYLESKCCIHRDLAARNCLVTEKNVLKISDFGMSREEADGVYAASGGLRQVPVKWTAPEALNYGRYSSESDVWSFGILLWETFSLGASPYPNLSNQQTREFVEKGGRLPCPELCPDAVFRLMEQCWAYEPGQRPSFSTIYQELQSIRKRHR
Sequence of Calcium/calmodulin-dependent protein kinase type 1 (Homo sapiens) (Q14012 whole entry, looked up): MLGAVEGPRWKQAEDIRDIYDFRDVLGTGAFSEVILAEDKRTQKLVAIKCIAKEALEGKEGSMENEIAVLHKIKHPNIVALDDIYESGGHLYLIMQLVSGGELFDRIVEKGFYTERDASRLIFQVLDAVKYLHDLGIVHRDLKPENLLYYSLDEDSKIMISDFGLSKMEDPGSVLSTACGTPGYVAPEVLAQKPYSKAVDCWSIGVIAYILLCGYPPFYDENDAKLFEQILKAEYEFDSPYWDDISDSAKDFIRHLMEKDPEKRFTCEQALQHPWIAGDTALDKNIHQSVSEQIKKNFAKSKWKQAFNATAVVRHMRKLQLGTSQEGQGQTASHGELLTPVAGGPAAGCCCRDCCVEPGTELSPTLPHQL
Sequence of MAP kinase-interacting serine/threonine-protein kinase 1 (Homo sapiens) (Q9BUB5 whole entry, looked up): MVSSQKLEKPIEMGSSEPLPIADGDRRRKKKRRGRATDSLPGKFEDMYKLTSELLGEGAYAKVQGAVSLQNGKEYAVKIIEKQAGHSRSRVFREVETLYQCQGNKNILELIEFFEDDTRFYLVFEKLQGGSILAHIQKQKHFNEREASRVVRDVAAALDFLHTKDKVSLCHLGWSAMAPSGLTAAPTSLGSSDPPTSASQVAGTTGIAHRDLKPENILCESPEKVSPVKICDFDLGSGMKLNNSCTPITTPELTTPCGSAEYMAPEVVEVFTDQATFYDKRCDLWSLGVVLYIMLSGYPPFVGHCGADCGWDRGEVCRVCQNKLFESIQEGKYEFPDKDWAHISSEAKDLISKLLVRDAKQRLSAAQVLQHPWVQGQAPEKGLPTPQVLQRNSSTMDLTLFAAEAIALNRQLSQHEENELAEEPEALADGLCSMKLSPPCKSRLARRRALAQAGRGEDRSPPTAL

As to `O=C(c1ccc(-c2cnc3c(c2)N(Cc2cc(Cl)ccc2C(F)(F)F)CCN3)cc1)N1CCCCC1`, the inhibition in assay [1], in assay [2], in assay [3], in [4] and in assay [5] was under 50% throughout.
With `CN1CCN(c2ccc(-c3cnc4c(c3)N(Cc3c(F)ccc(F)c3Cl)CCN4)cn2)CC1`, the inhibition in assay [6], in assay [1], in assay [7], in [2], in [8] and in [9] was under 50% each time. Further, the inhibition in [10], in assay [3], in assay [11], in assay [12], in [4] and in [5] was under 50% throughout.
Take `COC1CCN(C(=O)c2ccc(-c3cnc4c(c3)N(Cc3cc(Cl)ccc3C(F)(F)F)CCN4)cc2)CC1`: the inhibition in assay [1], in [2], in [3], in assay [4] and in assay [5] was under 50% each time.
On to `O=C(O)c1ccc(-c2cnc3c(c2)N(Cc2cc(Cl)ccc2C(F)(F)F)CCN3)cc1`, for which the inhibition in assay [1] is under 50%; in assay [2], under 50%; in assay [3] it was 80.2%; in assay [4] it was under 50%; in assay [5] it was under 50%.
As to `FC(F)(F)c1ccc(Cl)cc1CN1CCNc2ncc(-c3ccnc(N4CCNCC4)c3)cc21`, the inhibition was under 50% in [6]; under 50% in [1]; 97% in assay [7]; under 50% in assay [2]; under 50% in assay [8]; under 50% in assay [9]. For the same molecule, the inhibition in assay [10] is under 50%; in assay [3] it was 68%; in [11], under 50%; in assay [12] it was under 50%; in assay [4], 96%; in assay [5] it was under 50%.
`CN1CCN(c2ccc(-c3cnc4c(c3)N(Cc3cc(Cl)ccc3Cl)CCN4)cn2)CC1`: the inhibition in assay [6], in [1], in [7], in assay [2], in assay [8] and in assay [9] was under 50% throughout. Further, the inhibition in assay [10], in [3], in [11], in assay [12], in assay [4] and in assay [5] was under 50% in each case.
In the case of `O=C(c1ccc(-c2cnc3c(c2)N(Cc2cc(Cl)ccc2C(F)(F)F)CCN3)cc1)N1CCC(N2CCCC2)CC1`, the inhibition in assay [1] was under 50%; in assay [2], under 50%; in assay [3] it was 69.5%; in assay [4], 84%; in assay [5], under 50%.
In the case of `CN1CCN(c2ccc(-c3cnc4c(c3)N(Cc3cc(Cl)ccc3C(F)(F)F)CCN4)cn2)CC1`, the inhibition in assay [6], in assay [1], in assay [7], in assay [2], in assay [8] and in assay [9] was under 50% throughout. Moreover, the inhibition in assay [10], in [3], in [11], in [12], in [4] and in [5] was under 50% in each case.
On to `CC(=O)N1CCN(c2cc(-c3cnc4c(c3)N(Cc3cc(Cl)ccc3C(F)(F)F)CCN4)ccn2)CC1`, for which the inhibition in [6] was under 50%; in assay [1], under 50%; in assay [7], 88%; in assay [2], under 50%; in assay [8] it was under 50%; in assay [9] it was under 50%. Moreover, the inhibition in assay [10] is under 50%; in assay [3], 68%; in assay [11], under 50%; in assay [12], under 50%; in assay [4] it was under 50%; in assay [5], under 50%.
In the case of `CN1CCN(c2ccc(-c3cnc4c(c3)N(Cc3cc(F)ccc3F)CCN4)cn2)CC1`, the inhibition in assay [6], in assay [1], in assay [7], in assay [2], in assay [8] and in assay [9] was under 50% each time. Moreover, the inhibition in assay [10], in [3], in assay [11], in assay [12], in assay [4] and in assay [5] was under 50% in each case.
